Experimental data as given in ChEMBL document CHEMBL1145834, “Novel selective hindlimb vasodilators: synthesis and biological activity of 1-acyl-4-aminopiperidine derivatives” (2003).

Experiments:
Assay type in all cases: functional, Canis lupus familiaris
Canis familiaris [1] = organism: Canis familiaris; test: Vasodilatory activity (at 100 nmol) relative to nifedipine (at 10 nmol) by coronary artery blood flow (CBF) in isolated blood perfused canine heart preparations.
Method in brief: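 The canine heart was isolated after pentobarbital (30 mg/kg iv), heparin (500 U/kg) and exsanguination. A septum–papillary muscle preparation was perfused with donor-dog blood via the anterior septal artery at constant 100 mmHg. It was preloaded to 2 g and paced at 120/min with 5 ms pulses at 1.2× threshold. Septal artery flow was read by electromagnetic flowmeter as CBF, and drugs were given intra-arterially. Ratio = effect of test compound (100 nmol) / effect of nifedipine (10 nmol). Means ± SE, n = 3 or 1.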

Canis familiaris [2] = organism: Canis familiaris; test: Vasodilatory activity (at 10 nmol) relative to nifedipine (at 1 nmol) by femoral artery blood flow (FBF) in autoperfused canine femoral artery preparations.
Method in brief: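 Dogs were anesthetized with pentobarbital (30 mg/kg iv, then 4 mg/kg/h infusion) and heparinized (700 U/kg, then 100 U/kg/h). The right femoral artery was autoperfused with carotid blood at 90 mL/min by pump. Flow was read by electromagnetic flowmeter in the circuit, and drugs were given intra-arterially by microsyringe. Ratio = effect of test compound (10 nmol) / effect of nifedipine (1 nmol). Means ± SE, n = 3 or 1.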

Canis familiaris [3] = test: Cardiovascular effect upon coronary artery blood flow(CBF) in anesthetized open-chest dogs at a dose of 10 ug/ kg administered intravenously
Method in brief: (§1)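 Mongrel dogs anesthetized with pentobarbital sodium 30 mg/kg, open chest. Parameters allowed to stabilize, then drug given as single 10 μg/kg iv dose via femoral vein cannula. FBF and CBF expressed as % change from predose value; BP as change from predose value. Means ± SE, n = 3.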

Canis familiaris [4] = test: Cardiovascular effect upon blood pressure(BP) in anesthetized open-chest dogs at a dose of 10 ug/ kg administered intravenously; method in brief: as §1
Canis familiaris [5] = test: Cardiovascular effect upon femoral artery blood flow(FBF) in anesthetized open-chest dogs at a dose of 10 ug/ kg administered intravenously; method in brief: as §1

SMILES | CBF Ratio (Canis familiaris [1]) | FBF Ratio (Canis familiaris [2]) | CBF % change (Canis familiaris [3]) | BP (Canis familiaris [4]) [mmHg] | FBF % change (Canis familiaris [5]) | CBF Ratio (Canis familiaris [3]) | FBF Ratio (Canis familiaris [5])
CCC(=O)Nc1c(C)cc(C(=O)N2CCC(N(C)CCc3ccccc3)CC2)cc1[N+](=O)[O-] | 0.09 | 0.24 |  |  |  |  | 
CCc1cc(C(=O)N2CCC(N(C)CCc3ccccc3)CC2)cc2c1NC(=O)CC2.O=C(O)C(=O)O | 0.18 | 1.07 | 15 | -26 | 54 |  | 
Cc1cc2c(cc1C(=O)N1CCC(N(C)CCc3ccccc3)CC1)CCC(=O)N2.O=C(O)C(=O)O | 0.02 | 3.01 | 11 | -13 | 41 |  | 
CCc1cc(C(=O)N2CCC(N(C)CCc3ccccc3)CC2)cc2ccc(O)nc12.O=C(O)C(=O)O | 0.18 | 0.96 | 26 | -22 | 78 |  | 
COc1cc2nc(O)ccc2cc1C(=O)N1CCC(N(C)CCc2ccccc2)CC1 | 0.04 | 1.07 | 7 | -9 | 26 |  | 
CN(CCc1ccccc1)C1CCN(C(=O)c2cc3c(c([N+](=O)[O-])c2)NC(=O)CC3)CC1 | 0.28 | 0.68 |  |  |  |  | 
CN(CCc1ccccc1)C1CCN(C(=O)c2ccc3c(c2)NC(=O)CC3)CC1 | 0.07 | 0.19 |  |  |  |  | 
CCC(=O)Nc1ccc(C(=O)N2CCC(N(C)CCc3ccccc3)CC2)cc1 | 0.02 | 1.23 | 5 | -7 | 38 |  | 
CCC(=O)Nc1cc(C)c(C(=O)N2CCC(N(C)CCc3ccccc3)CC2)cc1C.Cl | 0 | 0.49 |  |  |  |  | 
CN(CCc1ccccc1)C1CCN(C(=O)C2CC(=O)Nc3ccccc32)CC1.Cl (stereo not drawn) | 0.01 | 0.85 | 13 | -15 | 101 |  | 
CN(CCc1ccccc1)C1CCN(C(=O)c2cccc3c2NC(=O)CC3)CC1.Cl | 0.09 | 0.62 |  |  |  |  | 
CCC(=O)Nc1c(C)cc(C(=O)N2CCC(N(C)CCc3ccccc3)CC2)cc1OC.Cl | 0 | 0.7 |  | -14 |  | 11 | 48
Cc1cc(C(=O)N2CCC(N(C)CCc3ccccc3)CC2)cc2c1NC(=O)CC2.Cl | 0.14 | 0.67 | 13 | -26 | 32 |  | 
CCC(=O)Nc1ccc(C(=O)N2CCC(N(C)CCc3ccccc3)CC2)c(C)c1C.Cl | 0 | 0.43 |  |  |  |  | 
CN(CCc1ccccc1)C1CCN(C(=O)c2ccc3c(c2)CCC(=O)N3)CC1.Cl | 0 | 1.64 | 11 | -9 | 38 |  | 
CN(CCc1ccccc1)C1CCN(C(=O)c2cccc3nc(O)ccc23)CC1.Cl | 0.01 | 0.32 |  |  |  |  | 
CC(C)c1cc(C(=O)N2CCC(N(C)CCc3ccccc3)CC2)cc2c1NC(=O)CC2.Cl | 0.25 | 1.13 | 15 | -19 | 73 |  | 
COc1cc(C(=O)N2CCC(N(C)CCc3ccccc3)CC2)cc2ccc(O)nc12.Cl | 0.04 | 1.36 | 10 | -10 | 55 |  | 
CCC(=O)Nc1ccc(C(=O)N2CCC(N(C)CCc3ccccc3)CC2)cc1Cl.Cl | 0.16 | 1.71 |  |  |  |  | 
CCC(=O)Nc1c(C)cc(C(=O)N2CCC(N(C)CCc3ccccc3)CC2)cc1Cl.Cl | 0.08 | 0.1 |  |  |  |  | 
CCC(=O)Nc1ccc(C(=O)N2CCC(N(C)CCc3ccccc3)CC2)cc1[N+](=O)[O-].Cl | 0.26 | 0.29 |  |  |  |  | 
CCCc1cc(C(=O)N2CCC(N(C)CCc3ccccc3)CC2)cc2ccc(O)nc12.Cl | 0.35 | 1.61 | 8 | -22 | 67 |  | 
CN(CCc1ccccc1)C1CCN(C(=O)c2cc([N+](=O)[O-])c3nc(O)ccc3c2)CC1.Cl | 1.15 | 1.6 | 9 | -21 | 32 |  | 
COc1cc2c(cc1C(=O)N1CCC(N(C)CCc3ccccc3)CC1)CCC(=O)N2.Cl | 0 | 1.98 | 8 | -8 | 26 |  | 
COC(=O)C1=C(C)NC(C)=C(C(=O)OC)C1c1ccccc1[N+](=O)[O-] [NIFEDIPINE] |  |  | 104 | -37 | -28 |  | 
